IC50 data for five molecules are collected here from ChEMBL document CHEMBL1795252, “New class azaphilone produced by a marine fish-derived Chaetomium globosum. The stereochemistry and biological activities” (Bioorg Med Chem, 2011).

Molecules are shown by their SMILES.

Format in all cases: functional, cell-based
In one assay the test system is HL-60. The experiment in a line: Cytotoxicity against human HL60 cells after 72 hrs by MTT assay. Particulars: HL-60, 72 h. In a few lines: (§1)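 Cells grown in Eagle's MEM with 10% fetal calf serum at 37 °C, 5% CO2. Test material dissolved in DMSO (10 mM stock), diluted in medium to 200, 20 and 2 µM working solutions, combined with cell suspension (1 × 10^5 cells/ml). Incubated 72 h at 37 °C, MTT labeling, formazan dissolved in 20% SDS/0.1 N HCl, absorbance 540 nm. Growth as % of untreated control; triplicate assays; IC50 from semilog plots of averaged data.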
A general note: Formazan colour is commonly taken as a measure of viable cells.

The subject of the next assay is P388. The experiment in a line: Cytotoxicity against mouse P388 cells after 72 hrs by MTT assay. The following applies: P388, 72 h. The gist of the method: as §1
In another assay the test system is L1210. The experiment in a line: Cytotoxicity against mouse L1210 cells after 72 hrs by MTT assay. Particulars: L1210, 72 h. In a few lines:
as §1

The next assay relates to KB. The assay is described as follows: Cytotoxicity against human KB cells after 72 hrs by MTT assay. In a few lines: as §1

Usually IC50 stands for the concentration that inhibits the measured activity by half. Lower therefore signals inhibition by little substance. Turning to `C/C=C(\Cl)C(=O)[C@@](C)(O)[C@H]1CC(=O)C(C)=C2C=C(/C=C/[C@@H](C)[C@@H](C)O)OC=C21` [CHAETOMUGILIN P], the IC50 with HL-60 was 1.2 µM; in the assay with P388, 0.7 µM; with L1210, 1.5 µM; with KB it was 1.8 µM.
With `C[C@H](O)[C@@H](C)/C=C/C1=CC2=C(Cl)C(=O)[C@](C)(O)[C@@H](O)[C@@H]2CO1` [CHAETOMUGILIN R], the IC50 in the assay with HL-60 was determined as 51.8 µM; in the assay on P388 it was 32 µM; in the assay with L1210 it was 67.1 µM; in the assay on KB, 67.1 µM.
On to `O=c1[nH]cc(F)c(=O)[nH]1` [FLUOROURACIL], for which the IC50 in the assay with HL-60 is 2.7 µM; in the assay with P388, 1.7 µM; in the assay on L1210, 1.1 µM; in the assay with KB, 7.7 µM.
The corresponding values for `C/C=C(\C)C(=O)C[C@H]1C2=COC(/C=C/[C@@H](C)[C@@H](C)O)=CC2=C(Cl)C(=O)[C@@]1(C)O` [CHAETOMUGILIN I] are 1.1 µM, 1.1 µM, 1.9 µM and 2.3 µM.
For `C/C=C(\C)C(=O)C[C@H]1C2=COC(/C=C/[C@H](C)[C@@H](C)O)=CC2=C(Cl)C(=O)[C@@]1(C)O`, the IC50 in the assay with HL-60 came to 1 µM; in the assay on L1210, 1.6 µM; with KB it was 1.2 µM.
